# Bioassay records from PubChem.
# XBP1 UPR activ: activators of adaptive XBP1 UPR arm, primary screen, cell-based, CHO-XBP1 luciferase reporter, luminescence, uHTS. activation, % at 20 µM. 330,000 tested, 0.33% active. IRE1-XBP1 UPR activation; percent of tunicamycin response, DMSO as zero. AID 463104, 2010;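 active = versus positive control, 20 µM dose yields 30% or more activation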
#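 Material: CHO cell line with stable XBP1 luciferase reporter; buffer or medium: F12 medium containing 10% fetal bovine serum; compound: single point, 20 µM final compound, 1% DMSO; incubation: 6 h treatment, 37 °C; measured by: glow luminescence from Steady-Glo reagent; evaluation: activation, % of tunicamycin; control set: tunicamycin high, DMSO low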
# Tb MetRS inh: T. brucei MetRS inhibitors, primary screen, biochemical, luminescence. methionyl-tRNA synthetase (Trypanosoma brucei brucei). purified T. brucei MetRS, ATP depletion, Kinase-Glo luminescence. inhibition, % at 11.9 µM. 360,000 tested, 0.4% active;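 active = inhibition above a per-plate cutoff of the control wells' mean inhibition plus 3 SD, cut at about 5.5% in these data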
#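 Test system – parasite MetRS enzyme · Reagent – substrates ATP, L-methionine and bulk Escherichia coli tRNA · Doses – 11.9 µM compound single dose, 0.9% DMSO · Times – 15 min enzyme-compound preincubation, 2 h reaction, 10 min detection, 25 °C · Signal – Kinase-Glo luminescence, ATP depletion format · Controls – DMSO-only wells as low control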
# V-ATPase pHluor: regulators of yeast V-ATPase proton pumping, primary screen, pHLuorin cytosolic pH fluorescence. response, % at 10 µM. AID 504577, 2011. 350,000 tested, 0.37% active. S. cerevisiae; in the data active = response mostly above about 7.3%, no sharp cut-off; inactive = mostly below about 5.4%; note: actives read high
# CHOP inh: inhibitors of CHOP promoter induction, primary screen, cell-based, unfolded protein response, luciferase reporter | inhibition, % at 10 µM | AID 2732, 2010 | 220,000 tested, 3.8% active | CHO-K1 CHOP-promoter luciferase, tunicamycin-induced, 15-18 h;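 active = compounds that reduced the stress-induced luciferase reporter signal by more than about 70% of percent inhibition, limit read from the data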
# CHOP UPR activ: activators of apoptotic CHOP UPR arm, primary screen, cell-based, CHO-CHOP luciferase reporter, luminescence, uHTS; UPR activation; percent of tunicamycin response over DMSO baseline; activation, % at 10 µM; 330,000 tested, 0.34% active;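 active = at 10 µM dose, activation of 40% or more, normalized to positive control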
#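 Assay system: CHO cells with stable CHOP pathway luciferase reporter; Buffer or medium: F12 plus 10% serum; Times: 16-18 h cell attachment, then 6 h compound exposure, 37 °C; Signal: luciferase luminescence; Read-out basis: percent activation relative to tunicamycin control; Control set: tunicamycin high control, DMSO low control.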
# TbMetRS confirm: T. brucei MetRS inhibitors, confirmation, biochemical, luminescence; shares compounds with Tb MetRS inh; T. brucei MetRS enzyme, luminescence (ATP depletion); inhibition, % at 11.9 µM; 1,400 tested, 93% active; in the data active = inhibition above about 7%
# Jurkat tox: Jurkat T cell cytotoxicity, cytotoxicity control for T. brucei MetRS inhibitor project, luminescence, high throughput | 1,400 tested, 12% active | inhibition, % at 8.3 µM | Jurkat cells viability, ATP luminescence | shares compounds with Tb MetRS inh; in the data active = inhibition above about 15%
# TbMetRS FP orth: T. brucei MetRS inhibitors, orthogonal assay for T. brucei MetRS inhibitor project, biochemical, fluorescence polarization. purified T. brucei MetRS. inhibition, % at 11.9 µM. shares compounds with Tb MetRS inh. 1,400 tested, 44% active; in the data active = inhibition above about 17%
# Hits are given with their value; . = inactive; / = no result shown. Many of the other results were omitted from the sample, so hits are more common in it than they were.
SMILES,XBP1 UPR activ,Tb MetRS inh,V-ATPase pHluor,CHOP inh,CHOP UPR activ,TbMetRS confirm,Jurkat tox,TbMetRS FP orth
O=c1c(O)c(-c2ccccc2)oc2ccccc12,/,.,.,/,/,/,/,/
O=C(Cc1nc2ccccc2[nH]1)c1ccc(Br)cc1,.,11,.,.,.,.,.,.
C[C@H](CO)N1C[C@H](C)[C@@H](CN(C)S(=O)(=O)c2ccccc2)Oc2ccc(NC(=O)Nc3ccccc3)cc2C1=O,.,7.2,.,/,.,18.9,.,.
COCCNC(=O)C1(C)CCCN(CCS(=O)(=O)c2ccc(C)cc2)C1 (stereo not drawn),/,.,/,/,/,/,/,/
NC(Cc1ccc(C(F)(F)F)cc1)c1csc(NC(=O)Nc2ccccc2)n1 (stereo not drawn),/,76.9,/,/,/,96.2,.,90.5
COc1ccc(Cl)cc1N1CC(c2nc3ccccc3[nH]2)CC1=O (stereo not drawn),.,5.7,.,.,.,10,.,.
O=Cc1cc([N+](=O)[O-])ccc1N1CCN(Cc2ccc3c(c2)OCO3)CC1,.,8.1,.,/,.,18,.,.
C#CCn1c(S(=O)(=O)Cc2ccc(C)cc2)nc(-c2ccccc2)c1-c1ccccc1,.,.,.,.,.,/,/,/
O=C(CN1C(=O)c2ccccc2S1(=O)=O)N1CCN(Cc2ccc3c(c2)OCO3)CC1,.,.,.,.,.,/,/,/
O=C(C/C=N\OCc1ccc([N+](=O)[O-])cc1)Nc1ccccc1,.,13,.,.,.,31,.,.
OC1(c2cccc(C(F)(F)F)c2)CCN(c2ncnc3c2[nH]c2ccccc23)CC1,.,6.1,.,71.1,.,14.3,15.6,.
O=C(CN1C(=O)c2ccccc2C1=O)Nc1ccc(S(=O)(=O)N2CCOCC2)cc1,.,.,.,.,.,/,/,/
CCc1ccccc1OCC(=O)Nc1cccc(S(=O)(=O)NC2=NCCCCC2)c1,.,20,.,/,.,40,.,18
COc1ccc(NC(=O)CN(C)C(=O)c2oc3c(ccc4ccccc43)c2C)cc1,.,6.4,.,/,.,22.8,.,.
COc1ccccc1/C=N/Nc1cc(C)nc(N2CCOCC2)n1,.,.,.,.,.,/,/,/
COc1ccc(CCNC(=S)Nc2ccc(S(=O)(=O)Nc3ncccn3)cc2)cc1OC,.,.,.,/,.,/,/,/
Cn1cnc([N+](=O)[O-])c1S(=O)(=O)Oc1ccccc1,/,.,.,/,/,/,/,/
COC(=O)C1=C(N)Oc2cc(C)n(CCCn3ccnc3)c(=O)c2C1c1cccc(Cl)c1 (stereo not drawn),.,19.4,.,/,.,.,.,.
Cc1cc(NC(=O)/C(C#N)=C/c2ccco2)n(-c2ccccc2)n1,.,.,.,.,.,/,/,/
NS(=O)(=O)c1cccc(NC(=O)Cc2ccc(Cl)c(Cl)c2)c1,.,12,.,.,.,19,.,.
O=C(CSc1ccc(Cl)cc1)Nc1ccc(-c2nc3ccccc3[nH]2)cc1,.,.,.,.,.,/,/,/
O=C(CCn1c(=O)oc2ccccc21)Nc1ccc2c(c1)OCCO2,.,20.9,.,.,.,.,.,.
FC(F)(F)c1cccc(Nc2cc(-c3ccccc3)nc3ncnn23)c1,.,.,.,.,.,/,/,/
Cc1cccc(C)c1NC(=O)C1(C)CN(S(C)(=O)=O)CC(=O)N1Cc1ccco1 (stereo not drawn),/,.,/,/,/,/,/,/
COc1ccc(CNC(=O)CSc2nnc3c(n2)[nH]c2ccc(F)cc23)cc1,.,32.9,.,/,.,92.0,.,66.1
SMILES,XBP1 UPR activ,Tb MetRS inh,V-ATPase pHluor,CHOP inh,CHOP UPR activ,TbMetRS confirm,Jurkat tox,TbMetRS FP orth
O=c1[nH]c(COc2ccc(Br)cc2Cl)nc2ccccc12,.,6.2,.,/,.,30.0,.,.
COCCNC(=O)C1(C)CCCN(C(=O)COc2ccccc2)C1 (stereo not drawn),/,.,/,/,/,/,/,/
C[C@H](O)[C@@H]1C(=O)N2CCc3c([nH]c4ccccc34)[C@@H]2C[C@@H]1N(C)Cc1ccc2c(c1)OCO2,/,89,.,/,/,102,.,83
Oc1[nH]c2ccccc2c1N=Nc1ccccc1,.,.,.,.,.,/,/,/
O=C(NNC(=O)c1ccc2nonc2c1)Nc1ccc(Cl)cc1,.,10.4,.,.,.,20.2,.,.
NC(=O)CSc1nnc(Cc2csc(Nc3ccccc3)n2)n1Cc1ccccc1,.,9.0,.,.,.,16,.,.
O=C(NCc1ccc2c(c1)OCO2)c1ccc(COc2cc(Cl)ccc2Cl)o1,.,8.1,.,.,.,15,.,.
COc1ccc(S(=O)(=O)N2CCN(C(=O)CSC(=S)N3CCCC3)CC2)cc1,.,.,.,/,.,/,/,/
O=C(C[n+]1ccc(C(=O)c2ccccc2)cc1)Nc1cccc([N+](=O)[O-])c1,/,.,/,/,/,/,/,/
O=S(=O)(/C=C/c1ccccc1)Oc1ccccc1,.,.,.,.,.,/,/,/
COc1ccc(-c2ccc3[nH]c4c(c3c2)CCN2C(=O)[C@@H]([C@H](C)O)[C@@H](N(C)C(=O)Nc3ccccc3)C[C@@H]42)cc1,/,.,.,/,/,/,/,/
COCCN(C(=O)COC(=O)c1ccc(Br)o1)c1c(N)n(Cc2ccccc2)c(=O)[nH]c1=O,/,.,.,/,/,/,/,/
O=C1CCC(=O)N1OCCCOc1ccc(Br)cc1Cl,/,7.0,.,.,/,14.8,.,32.8
O=C(CSc1nc2ncccc2[nH]1)Nc1ccc2c(c1)OCO2,.,16.1,.,.,.,27.0,.,17.4
CCC(CC)c1nnc(NC(=O)c2cccc(S(=O)(=O)N3CCc4ccccc43)c2)s1,.,.,.,.,.,/,/,/
COc1ccc(NS(=O)(=O)c2cc(NC(=O)CCc3ccccc3)ccc2N2CCOCC2)cc1,/,.,.,/,/,/,/,/
O=C1CCCN1CCCNc1ncnc2c1[nH]c1ccc(Cl)cc12,.,62,.,.,.,71,.,51
Fc1cccc(CSc2nc3ncccc3[nH]2)c1,.,.,.,.,.,/,/,/
CCCCCCn1c(Br)nc2c1c(=O)n(C)c(=O)n2C,.,.,.,.,.,/,/,/
Cc1ccc2nc(-c3ccccc3)cc(C(=O)Nc3cccnc3)c2c1,.,.,.,/,.,/,/,/
C=C(c1ccc2nc(NC(=O)OC)[nH]c2c1)c1cccs1,/,.,.,/,/,/,/,/
C=CCNC(=S)NNC(=O)c1ccc(=O)n(Cc2ccccc2)c1,.,13,.,.,.,24,.,.
O=C(Nc1ccc(S(=O)(=O)Nc2cnc3ccccc3n2)cc1)c1cc(F)c(F)cc1Cl,.,.,.,/,.,/,/,/
